Laboratory results: ChEMBL document CHEMBL4811293, “Novel irreversible covalent BTK inhibitors discovered using DNA-encoded chemistry” (Bioorg Med Chem, 2021)
Square brackets hold non-standard residues; d marks the D form. Peptide text beside a SMILES is read from it. * marks the point of attachment. Oic = O=C(O)[C@@H]1C[C@@H]2CCCC[C@@H]2N1; Phe(4-CN) = N#Cc1ccc(C[C@H](N)C(=O)O)cc1; Acryloyl = C=CC(=O)*

Key:
[1] = system: Tyrosine-protein kinase BTK (Homo sapiens), Q06187 [C481S]; experiment: Binding affinity to recombinant human BTK C481S mutant (389 to 659 residues) expressed in insect cells assessed as change in melting temperature at 50 uM incubated for 120 mins by thermal shift assay
In short: (§1)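 BTK (389-659), wild-type or C481S, at 5 μM with 50 μM compound for 120 min at room temperature in 20 mM HEPES pH 8.0, 0.5 mM TCEP, 150 mM NaCl, 0.01% Tween20, 0.5% DMSO. nanoDSF with a 20–95 °C ramp at 2.5 °C/min, tryptophan 350/330 nm ratio. Tm taken from the first-derivative maximum, three technical replicates. ΔTm is Tm with compound minus apo Tm.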

[2] = target: T1, Tyrosine-protein kinase BTK (Homo sapiens, UniProt Q06187); experiment: Binding affinity to BTK (unknown origin) by mass spectrometry analysis relative to control; parameters: concentration or dose not given beside the values
In short: (§2)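 Wild-type or C481S BTK incubated with compound for one hour. Samples diluted to 0.1 mg/ml protein in 5% acetonitrile/0.1% formic acid, then reversed-phase C4 LC (80 °C, acetonitrile/0.1% FA gradient, UV 214 and 280 nm) coupled to positive-mode ESI-MS for intact mass. Adduct read as the mass shift versus BTK alone.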

[3] = target: Tyrosine-protein kinase BTK (Homo sapiens, UniProt Q06187, C481S); experiment: Inhibition of recombinant human N-terminal His-tagged BTK C481S mutant expressed in baculovirus infected in Sf9 cells incubated for 1 hr by TR-FRET assay
In short: (§3)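 Proteros reporter displacement assay: enzyme pre-incubated with Cy5-labelled ATP-competitive kinase inhibitor probe, then unlabeled competitor added. Signal recorded for 1 hour and normalized at each time-point to high (enzyme + probe, no competitor) and low (enzyme, no probe, with competitor) controls. Technical triplicates.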

[4] = target: T1, Tyrosine-protein kinase BTK; experiment: Inhibition of recombinant human N-terminal His-tagged BTK expressed in baculovirus infected in Sf9 cells incubated for 1 hr by TR-FRET assay
In short: (§4)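 Proteros reporter displacement assay. BTK is preincubated with a Cy5-labelled ATP-competitive probe, then unlabelled competitor is added and signal recorded over 1 h, in technical triplicates. Data normalized to high and low controls at each time point. IC50 is apparent after 1 h. kobs comes from a mono-exponential decay fit excluding the first point, and is refit as kobs = kinact·[I]/(KI+[I]) to give kinact, KI and kinact/KI.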

[5] = target: T1, Tyrosine-protein kinase BTK; experiment: Binding affinity to recombinant human BTK (389 to 659 residues) expressed in insect cells assessed as change in melting temperature at 50 uM incubated for 120 mins by thermal shift assay; in short: as §1
[6] = target: T1, Tyrosine-protein kinase BTK; experiment: Inhibition of recombinant human N-terminal His-tagged BTK expressed in baculovirus infected in Sf9 cells assessed as ratio of inactivation constant to inhibitory constant incubated for 1 hr by TR-FRET assay; in short: as §4
[7] = system: Tyrosine-protein kinase BTK (Homo sapiens), Q06187 [C481S]; experiment: Binding affinity to BTK C481S mutant (unknown origin) by mass spectrometry analysis relative to control; parameters: concentration or dose not given beside the values; in short: as §2
[8] = target: T1, Tyrosine-protein kinase BTK; experiment: Inhibition of recombinant human N-terminal His-tagged BTK expressed in baculovirus infected in Sf9 cells assessed as inactivation constant incubated for 1 hr by TR-FRET assay; in short: as §4
[9] = target: T1, Tyrosine-protein kinase BTK; experiment: Inhibition of recombinant human N-terminal His-tagged BTK expressed in baculovirus infected in Sf9 cells assessed as inhibitory constant incubated for 1 hr by TR-FRET assay; in short: as §4
[10] = system: Tyrosine-protein kinase BTK (Homo sapiens), Q06187 [C481S]; experiment: Inhibition of recombinant human N-terminal His-tagged BTK C481S mutant expressed in baculovirus infected in Sf9 cells assessed as residence time incubated for 1 hr by TR-FRET assay; in short: as §3
[11] = target: T1, Tyrosine-protein kinase BTK; experiment: Inhibition of recombinant wild type human N-terminal His-tagged BTK expressed in baculovirus infected in Sf9 cells assessed as residence time incubated for 1 hr by TR-FRET assay; in short: as §3

Chain of Tyrosine-protein kinase BTK (Homo sapiens), Q06187 [C481S] (Q06187 whole entry C481S, the tested form may be a part): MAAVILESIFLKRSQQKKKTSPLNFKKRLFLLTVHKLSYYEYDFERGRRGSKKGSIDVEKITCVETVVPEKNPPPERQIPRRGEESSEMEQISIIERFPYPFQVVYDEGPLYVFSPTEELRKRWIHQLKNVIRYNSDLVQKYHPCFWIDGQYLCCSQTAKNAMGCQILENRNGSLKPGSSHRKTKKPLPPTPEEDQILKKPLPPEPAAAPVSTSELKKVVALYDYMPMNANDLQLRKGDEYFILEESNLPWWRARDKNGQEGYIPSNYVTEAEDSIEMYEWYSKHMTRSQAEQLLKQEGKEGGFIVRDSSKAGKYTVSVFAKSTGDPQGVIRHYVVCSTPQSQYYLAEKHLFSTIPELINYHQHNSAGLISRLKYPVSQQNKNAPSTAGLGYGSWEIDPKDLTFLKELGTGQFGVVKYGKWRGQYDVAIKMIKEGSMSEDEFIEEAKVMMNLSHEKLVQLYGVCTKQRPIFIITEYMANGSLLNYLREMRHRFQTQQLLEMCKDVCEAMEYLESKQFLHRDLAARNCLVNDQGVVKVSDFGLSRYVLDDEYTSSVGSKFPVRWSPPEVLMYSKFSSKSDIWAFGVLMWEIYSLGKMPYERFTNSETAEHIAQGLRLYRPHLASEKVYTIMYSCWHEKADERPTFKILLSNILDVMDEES
Chain of Tyrosine-protein kinase BTK (Homo sapiens, UniProt Q06187, C481S) (Q06187 2-659 C481S limits assumed): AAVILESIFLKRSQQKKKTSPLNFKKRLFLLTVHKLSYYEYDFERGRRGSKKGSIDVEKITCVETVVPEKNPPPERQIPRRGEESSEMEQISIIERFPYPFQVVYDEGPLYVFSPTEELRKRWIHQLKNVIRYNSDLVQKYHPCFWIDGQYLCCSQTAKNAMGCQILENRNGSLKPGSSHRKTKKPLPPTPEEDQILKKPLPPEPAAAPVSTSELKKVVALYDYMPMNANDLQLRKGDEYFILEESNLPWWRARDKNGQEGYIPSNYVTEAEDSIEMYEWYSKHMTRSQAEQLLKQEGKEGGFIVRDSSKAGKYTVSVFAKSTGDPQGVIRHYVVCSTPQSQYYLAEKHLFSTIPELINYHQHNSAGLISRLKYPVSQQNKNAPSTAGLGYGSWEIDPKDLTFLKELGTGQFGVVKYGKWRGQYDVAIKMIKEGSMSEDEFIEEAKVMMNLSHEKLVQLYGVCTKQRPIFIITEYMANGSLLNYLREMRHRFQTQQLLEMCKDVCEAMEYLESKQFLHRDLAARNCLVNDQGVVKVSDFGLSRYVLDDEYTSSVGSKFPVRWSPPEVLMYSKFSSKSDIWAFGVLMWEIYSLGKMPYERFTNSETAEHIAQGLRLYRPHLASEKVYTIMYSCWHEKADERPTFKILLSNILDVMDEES
T1 sequence (Q06187 whole entry): as the sequence (Q06187 whole entry C481S, the tested form may be a part) above, with S481C counted along it

| Compound | ΔTm [1] [°C] | Activity [2] [%] | IC50 [3] [nM] | IC50 [4] [nM] | ΔTm [5] [°C] | Ratio [6] [s⁻¹ M⁻¹] | Activity [7] [%] | Kinact [8] | Ki [9] [nM] | TIME [10] [h] | TIME [11] [h] |
| --- | --- | --- | --- | --- | --- | --- | --- | --- | --- | --- | --- |
| C=CC(=O)N1CCC[C@H](CC(=O)N2Cc3[nH]c4ccccc4c3C[C@@H]2C(=O)NC)C1 | 0.1 | 97.9 | > 59200 | 4760 | 6.55 | 59.2 | 0 |  |  |  |  |
| CNC(=O)[C@@H](Cc1ccc(C#N)cc1)NC(=O)[C@@H](NC(=O)[C@@H]1CO1)c1ccccc1 | -0.15 | 95.2 | > 59200 | 84.2 | 6.36 | 4880 | 0 | 9.41 10^-3/s | 1930 |  |  |
| C=CC(=O)N1[C@H](C(=O)N[C@@H](Cc2ccc(C#N)cc2)C(=O)NC)C[C@@H]2CCCC[C@@H]21 (Acryloyl-[Oic]-[Phe(4-CN)]-NHMe) |  | 94.4 | > 59200 | 36400 |  |  | 0 |  |  |  |  |
| CNC(=O)[C@H]1Cc2c([nH]c3ccccc23)CN1C(=O)C[C@@H](Cc1cccc(F)c1)NC(=O)C1CO1 (stereo partly specified) |  |  | > 59200 | 232 |  | 1660 |  | 1.54 10^-2/s | 9270 |  |  |
| CNC(=O)[C@@H](Cc1ccc(C#N)cc1)NC(=O)[C@@H](NC(=O)[C@]1(C)CO1)[C@@H](C)OC(C)(C)C | 0.23 | 92.3 | > 59200 | 58.1 | 4.51 | 6580 | 0 | 8.22 10^-3/s | 1250 |  |  |
| CNC(=O)[C@H]1Cc2c([nH]c3ccccc23)CN1C(=O)c1occc1CNc1ccc2nccnc2c1 | 13.4 | 0 | 3.04 | 3.78 | 13.2 |  | 0 |  |  | 0.367 | 0.15 |
| CNC(=O)[C@H]1Cc2c([nH]c3ccccc23)CN1C(=O)[C@@H](Cc1ccccc1)NC(=O)c1c[nH]c(C(N)=O)c1 |  |  | 56.2 | 22.7 |  |  |  |  |  | 0.233 | 0.567 |
